Measured values from ChEMBL document CHEMBL4219197, “Synthesis, biological evaluation and SAR of naftopidil-based arylpiperazine derivatives” (Bioorg Med Chem Lett, 2018).
pIC50: −log10 of the molar value.

How the values were obtained:
LNCaP = test: Cytotoxicity against human LNCAP cells assessed as growth inhibition after 24 hrs by CCK8 assay; format: functional, cell-based
Summary of the method: (§1)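 Cells (PC-3, LNCaP, DU145, normal prostate […] WPMY-1) exposed 24 h to escalating concentrations; viability by CCK-8 read-out as percent of control; IC50 derived.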

[1] = Cytotoxicity against human WPMY-1 cells assessed as growth inhibition after 24 hrs by CCK8 assay; format: cell-based; details: WPMY-1, 24 h; summary of the method: as §1
PC-3 = test: Cytotoxicity against human PC3 cells assessed as growth inhibition after 24 hrs by CCK8 assay; format: functional, cell-based; details: PC-3, 24 h; summary of the method: as §1
DU-145 [2] = test: Cytotoxicity against human DU145 cells assessed as growth inhibition after 24 hrs by CCK8 assay; format: functional, cell-based; details: DU-145, 24 h; summary of the method: as §1
[3] = target: T1, Alpha-1A adrenergic receptor (Homo sapiens, UniProt P35348); test: Antagonist activity at alpha 1A adrenergic receptor (unknown origin) by luciferase reporter gene assay; format: functional
T1 sequence (P35348 whole entry): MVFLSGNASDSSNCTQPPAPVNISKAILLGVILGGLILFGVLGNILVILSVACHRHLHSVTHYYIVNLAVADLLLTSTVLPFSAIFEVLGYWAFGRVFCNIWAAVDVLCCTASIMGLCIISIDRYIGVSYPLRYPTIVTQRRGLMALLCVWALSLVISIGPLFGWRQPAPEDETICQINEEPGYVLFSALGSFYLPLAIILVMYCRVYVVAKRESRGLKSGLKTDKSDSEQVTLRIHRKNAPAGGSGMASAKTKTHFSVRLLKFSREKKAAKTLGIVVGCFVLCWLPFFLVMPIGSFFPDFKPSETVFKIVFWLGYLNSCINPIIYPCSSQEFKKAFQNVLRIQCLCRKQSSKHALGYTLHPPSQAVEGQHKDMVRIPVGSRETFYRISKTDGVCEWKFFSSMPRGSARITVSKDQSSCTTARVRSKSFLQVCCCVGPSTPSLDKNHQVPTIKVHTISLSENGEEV
Summary of the method: (§2)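 Dual-luciferase reporter assay measuring antagonism at α1A, α1B and α1D adrenoceptor subtypes. IC50 values are means of three experiments.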

[4] = target: T2, Alpha-1D adrenergic receptor (Homo sapiens, UniProt P25100); test: Antagonist activity at alpha 1D adrenergic receptor (unknown origin) by luciferase reporter gene assay; format: functional; summary of the method: as §2
T2 sequence (P25100 whole entry): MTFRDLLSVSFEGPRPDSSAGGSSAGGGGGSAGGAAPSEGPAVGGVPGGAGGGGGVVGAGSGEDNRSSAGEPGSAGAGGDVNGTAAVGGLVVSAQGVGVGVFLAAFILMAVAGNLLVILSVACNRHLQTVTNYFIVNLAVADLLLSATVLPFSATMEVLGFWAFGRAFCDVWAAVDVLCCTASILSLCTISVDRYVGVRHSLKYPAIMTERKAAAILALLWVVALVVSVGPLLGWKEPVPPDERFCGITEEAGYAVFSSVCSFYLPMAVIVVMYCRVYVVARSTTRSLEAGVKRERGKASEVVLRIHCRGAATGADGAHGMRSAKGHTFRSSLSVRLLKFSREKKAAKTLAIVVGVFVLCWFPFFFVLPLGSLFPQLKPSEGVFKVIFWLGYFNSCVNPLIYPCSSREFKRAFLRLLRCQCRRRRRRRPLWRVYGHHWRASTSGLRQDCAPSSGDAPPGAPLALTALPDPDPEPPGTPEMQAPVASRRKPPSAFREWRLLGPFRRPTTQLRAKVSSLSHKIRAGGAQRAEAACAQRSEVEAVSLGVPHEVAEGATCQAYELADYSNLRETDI

DU-145 [5] = test: Potency index, ratio of naftopidil IC50 to compound IC50 for human DU145 cells; format: functional
[6] = target: T3, Alpha-1B adrenergic receptor (Homo sapiens, UniProt P35368); test: Antagonist activity at alpha 1B adrenergic receptor (unknown origin) by luciferase reporter gene assay; format: functional; summary of the method: as §2
T3 sequence (P35368 whole entry): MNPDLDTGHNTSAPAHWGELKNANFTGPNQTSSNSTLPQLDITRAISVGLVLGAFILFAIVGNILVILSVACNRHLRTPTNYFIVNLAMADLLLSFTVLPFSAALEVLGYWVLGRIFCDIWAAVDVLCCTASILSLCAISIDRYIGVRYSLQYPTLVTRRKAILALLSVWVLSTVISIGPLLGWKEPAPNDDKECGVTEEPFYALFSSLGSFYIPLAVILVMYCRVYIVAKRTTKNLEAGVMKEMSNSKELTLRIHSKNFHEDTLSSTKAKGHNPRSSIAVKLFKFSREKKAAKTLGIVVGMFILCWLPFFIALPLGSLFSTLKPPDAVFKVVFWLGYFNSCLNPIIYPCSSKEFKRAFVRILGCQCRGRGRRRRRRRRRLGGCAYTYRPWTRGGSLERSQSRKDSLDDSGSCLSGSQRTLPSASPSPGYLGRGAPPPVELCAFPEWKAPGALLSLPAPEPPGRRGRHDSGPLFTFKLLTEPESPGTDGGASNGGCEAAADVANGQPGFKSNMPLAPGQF

DU-145 [7] = test: Induction of apoptosis in human DU145 cells assessed as necrotic cells at 8 uM after 24 hrs by Annexin V/propidium iodide staining based flow cytometry (reference value: 0.33%); format: functional
DU-145 [8] = test: Induction of apoptosis in human DU145 cells assessed as live cells at 8 uM after 24 hrs by Annexin V/propidium iodide staining based flow cytometry (reference value: 99.38%); format: functional
DU-145 [9] = test: Cell cycle arrest in human DU145 cells assessed as accumulation at S phase at 8 uM after 24 hrs by propidium iodide staining based flow cytometry (reference value: 20.64%); format: functional
DU-145 [10] = test: Cell cycle arrest in human DU145 cells assessed as accumulation at G2/M phase at 8 uM after 24 hrs by propidium iodide staining based flow cytometry (reference value: 24.42%); format: functional
DU-145 [11] = test: Induction of apoptosis in human DU145 cells assessed as early apoptotic cells at 8 uM after 24 hrs by Annexin V/propidium iodide staining based flow cytometry (reference value: […]); format: functional
DU-145 [12] = test: Induction of apoptosis in human DU145 cells assessed as late apoptotic cells at 8 uM after 24 hrs by Annexin V/propidium iodide staining based flow cytometry (reference value: 0.17%); format: functional
DU-145 [13] = test: Cell cycle arrest in human DU145 cells assessed as accumulation at G0/G1 phase at 8 uM after 24 hrs by propidium iodide staining based flow cytometry (reference value: 55.49%); format: functional
DU-145 [14] = test: Cell cycle arrest in human DU145 cells assessed as accumulation at S phase at 6 uM after 24 hrs by propidium iodide staining based flow cytometry (reference value: 20.64%); format: functional
DU-145 [15] = test: Cell cycle arrest in human DU145 cells assessed as accumulation at G2/M phase at 6 uM after 24 hrs by propidium iodide staining based flow cytometry (reference value: 24.42%); format: functional
DU-145 [16] = test: Induction of apoptosis in human DU145 cells assessed as late apoptotic cells at 6 uM after 24 hrs by Annexin V/propidium iodide staining based flow cytometry (reference value: 0.17%); format: functional
DU-145 [17] = test: Induction of apoptosis in human DU145 cells assessed as necrotic cells at 6 uM after 24 hrs by Annexin V/propidium iodide staining based flow cytometry (reference value: 0.33%); format: functional
DU-145 [18] = test: Induction of apoptosis in human DU145 cells assessed as live cells at 6 uM after 24 hrs by Annexin V/propidium iodide staining based flow cytometry (reference value: 99.38%); format: functional
DU-145 [19] = test: Induction of apoptosis in human DU145 cells assessed as early apoptotic cells at 6 uM after 24 hrs by Annexin V/propidium iodide staining based flow cytometry (reference value: […]); format: functional
DU-145 [20] = test: Cell cycle arrest in human DU145 cells assessed as accumulation at G0/G1 phase at 6 uM after 24 hrs by propidium iodide staining based flow cytometry (reference value: 55.49%); format: functional

| Structure (SMILES) | pIC50 (LNCaP) | pIC50 [1] | pIC50 (PC-3) | pIC50 (DU-145 [2]) | also measured |
| --- | --- | --- | --- | --- | --- |
| FC(F)(F)c1ccccc1N1CCN(CCc2ccc(COc3ccc4c(c3)CCCC4)cc2)CC1 | 5.22 | < 4.30 | < 4.30 | < 4.30 |  |
| Cc1cccc(N2CCN(CCc3ccc(COc4ccc5c(c4)CCCC5)cc3)CC2)c1.Cl.Cl | < 4.30 | < 4.30 | 4.25 | 6.08 | pIC50 [3]: 6.30; pIC50 [4]: 6.08; Ratio IC50 (DU-145 [5]): 41; pIC50 [6]: 6.23 |
| COc1ccc(N2CCN(CCc3ccc(COc4ccc5c(c4)CCCC5)cc3)CC2)cc1.Cl.Cl | 4.34 | < 4.30 | 4.12 | 6.03 | pIC50 [3]: 7.24; Activity (DU-145 [7]): 0.34%; Activity (DU-145 [8]): 99.4%; Activity (DU-145 [9]): 21.14%; Activity (DU-145 [10]): 23.04%; pIC50 [4]: 6.13; Activity (DU-145 [11]): 0.11%; Activity (DU-145 [12]): 0.12%; Activity (DU-145 [13]): 56.91%; Ratio IC50 (DU-145 [5]): 37; pIC50 [6]: 6.01 |
| CCOc1ccccc1N1CCN(CCc2ccc(COc3ccc4c(c3)CCCC4)cc2)CC1 | 4.55 | < 4.30 | < 4.30 | < 4.30 |  |
| OC1(c2ccccc2)CCN(CCc2ccc(COc3ccc4c(c3)CCCC4)cc2)CC1 | 5.52 | 4.50 | < 4.30 | 5.47 |  |
| COc1ccc(Cl)cc1N1CCN(CCc2ccc(COc3ccc4c(c3)CCCC4)cc2)CC1 | < 4.30 | 4.33 | < 4.30 | 4.60 |  |
| Brc1ccc(N2CCN(CCc3ccc(COc4ccc5c(c4)CCCC5)cc3)CC2)cc1 | < 4.30 | < 4.30 | < 4.30 | 4.68 |  |
| Cl.Cl.Fc1ccc(N2CCN(CCc3ccc(COc4ccc5c(c4)CCCC5)cc3)CC2)cc1 | 4.32 | < 4.30 | 4.24 | 6.05 | pIC50 [3]: 5.97; pIC50 [4]: 6.99; Activity (DU-145 [14]): 20.42%; Activity (DU-145 [15]): 12.72%; Activity (DU-145 [16]): 0.1%; Activity (DU-145 [17]): 0.28%; Activity (DU-145 [18]): 99.5%; Ratio IC50 (DU-145 [5]): 38; Activity (DU-145 [19]): 0.05%; Activity (DU-145 [20]): 70.5%; pIC50 [6]: 5.95 |
| c1ccc(N2CCN(CCc3ccc(COc4ccc5c(c4)CCCC5)cc3)CC2)cc1 | 5.19 | < 4.30 | < 4.30 | < 4.30 |  |
| COc1ccccc1N1CCN(CCc2ccc(COc3ccc4c(c3)CCCC4)cc2)CC1 | 5.44 | 4.55 | < 4.30 | 5.65 |  |
| Cc1ccccc1N1CCN(CCc2ccc(COc3ccc4c(c3)CCCC4)cc2)CC1 | 4.48 | < 4.30 | 4.59 | < 4.30 |  |
| Fc1ccccc1N1CCN(CCc2ccc(COc3ccc4c(c3)CCCC4)cc2)CC1 | 5.12 | < 4.30 | 4.56 | < 4.30 |  |
| c1ccc(N2CCN(CCc3ccc(COc4ccc5c(c4)CCCC5)cc3)CC2)nc1 | 5.53 | 4.31 | 4.53 | 4.95 |  |
